# CYP2C19 act = human CYP2C19 activators, primary screen, biochemical, luminescence; 96,000 tested, under 10 active; activation factor at 5 µM; recombinant CYP2C19, luciferin-H EGE luminescence; stronger effect = higher value; 0 = fully inhibited enzyme, 1 = untreated enzyme;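 active = activation factor of at least 2 at 5 µM in the primary screen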;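 note: 0 = wells with 2.5 mM tranylcypromine and 1 = vehicle-only wells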
# Target sequence (P33261 whole entry, looked up): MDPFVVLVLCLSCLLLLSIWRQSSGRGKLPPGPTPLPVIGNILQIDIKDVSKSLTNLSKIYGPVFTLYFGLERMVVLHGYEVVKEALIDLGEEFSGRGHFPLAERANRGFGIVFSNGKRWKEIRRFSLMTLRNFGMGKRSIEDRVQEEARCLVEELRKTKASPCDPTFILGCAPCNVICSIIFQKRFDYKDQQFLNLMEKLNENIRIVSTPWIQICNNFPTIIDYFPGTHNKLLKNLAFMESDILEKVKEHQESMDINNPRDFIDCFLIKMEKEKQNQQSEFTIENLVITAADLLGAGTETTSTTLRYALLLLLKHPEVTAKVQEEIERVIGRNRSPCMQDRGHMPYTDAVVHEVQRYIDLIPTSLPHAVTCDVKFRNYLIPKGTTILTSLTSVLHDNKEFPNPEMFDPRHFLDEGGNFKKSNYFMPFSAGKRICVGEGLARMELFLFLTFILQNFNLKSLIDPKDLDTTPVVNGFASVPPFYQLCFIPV
# Ecoli WT expand = growth inhibitors of wild-type E. coli, primary screen, strain BW25113, expanded library, OD600; OD600 absorbance; growth inhibition, % at 100 µM; 0.15% of 98,000 active; AID 710, 2007;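 active = growth inhibition above about 50% at one test dose, limit read from the data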;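 note: growth measured after 20 h incubation at 37 °C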
# tolC growth inh = growth inhibitors of E. coli tolC mutant, primary screen, strain BW25113 ΔtolC::kan, 384-well; AID 573, 2007; growth inhibition, % at 10 µM (by protocol); 2.2% of 65,000 active; OD615;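 active = growth inhibition at or above a cutoff equal to the mean over every tested compound plus 3 SD, cut at about 60% in these data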;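 note: growth measured after 20 h incubation at 37 °C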
#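 System: E. coli ΔtolC::kan strain BW25113; Buffer or medium: LB broth supplemented with 50 µg/mL kanamycin; Compound: 10 µM final, single dose; Incubation: bacterial growth with compound for 20 h at 37 °C; Signal: A615 absorbance measurement; Evaluation: growth inhibition in percent.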
# CYP2C19 inh = blockers of cytochrome P450 2C19 activity – biochemical, luminescence, ADME assay, primary screen. P33261. CYP2C19 Supersomes, luciferin-H EGE luminescence, 30 min. inhibition, % at 5 µM. 21% of 96,000 active. AID 778, 2007;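 active = CYP2C19 inhibition above a set limit at 5 µM in the primary screen, cut at about 50% in these data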;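 note: plate controls were negative control wells for no effect and 2.5 mM tranylcypromine positive control for full effect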
# CYP2C9 inh = blockers of cytochrome P450 2C9 activity – biochemical, luminescence, ADME assay, primary screen; 20% of 96,000 active; P11712; CYP2C9 Supersomes, luciferin-H conversion; inhibition, % at 5 µM;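 active = blocking of liver enzyme CYP2C9 beyond about 50% at 5 µM, limit read from the data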
# CYP2C9 act = human CYP2C9 activators, primary screen, biochemical, luminescence. recombinant CYP2C9, luciferin-H conversion; stronger effect = higher value; factor 1 = untreated enzyme, 0 = blocked. AID 1024, 2008. 1.4% of 96,000 active. activation factor at 5 µM. Cytochrome P450 2C9 (Homo sapiens), P11712;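 active = activation factor of 2 or more for CYP2C9 at a 5 µM dose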;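 note: 0 = sulfaphenazole-blocked wells and 1 = vehicle-only wells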
# Numbers without * were called inactive; · = no result shown. Rows were chosen to be rich in hits. Some 29% of all compounds tested hit in one or more screens of this group.
SMILES,CYP2C19 act,Ecoli WT expand,tolC growth inh,CYP2C19 inh,CYP2C9 inh,CYP2C9 act
CCCC(=O)Nc1cnc(NC(=O)c2cccc(F)c2)cc1C,0.3,6,-4,68*,23,0.8
Cc1ccc(CC(=O)N2CCN(c3ccccn3)CC2)cc1,0,-13,·,98*,87*,0.1
O=C(CN1C(=O)C2CCCN2c2ncc(Cl)cc21)NCc1ccc2c(c1)OCO2 (stereo not given),0.6,-1,3,40,16,0.8
O=C(NNC(=S)NC(=O)c1cccnc1)c1ccc(Cl)cc1,1,74*,·,2,63*,0.4
CCn1nnc(-c2ccccc2NS(=O)(=O)c2ccc(C(=O)OC)cc2)n1,0,-2,25,98*,73*,0.3
Cc1ccc(-c2nn(-c3ccccc3)cc2/C=N/NC(=O)c2ccc(Br)o2)cc1,0.7,-3,·,29,52*,0.5
CSc1ccc(-c2cc(=O)c3ccccc3o2)cc1,0.6,-12,61*,42,45,0.6
CC(=O)Nc1cccc(Cn2cccn2)c1,0.9,7,2,10,9,0.9
OCCN(Cc1ccccc1)CC1CCCCC1,1,3,-16,2,-5,1
CCCCC(=O)Nc1ccc(C(=O)N2CCCC(C(=O)OCC)C2)cc1 (stereo not given),0.1,0,-3,92*,-1,1
Cn1c2ccccc2c2c(C(=O)N3CCN(c4ccccc4)CC3)cn(C3CCCC3)c(=O)c21,0.6,-25,27,40,52*,0.5
CCn1nnc(-c2ccccc2NC(=O)c2ccc(-n3cnnn3)cc2)n1,1,-5,·,-3,37,0.6
COC(=O)C1=C(C)NC2=C(C(=O)CC(c3cccs3)C2)C1c1ccsc1 (stereo not given),0.5,-2,29,47,24,0.8
CCOc1ccccc1NC(=O)C1CC(=O)n2ncnc2N1 (stereo not given),1,-3,·,-2,-9,1.1
COc1ccc2c(c1)C(C)=CC(C)(C)N2C(=O)CSc1nnc(-c2ccc(C)cc2)o1,0.3,-29,44,66*,65*,0.3
CC(=O)c1cccc(NC(=O)C2CCCN(S(=O)(=O)c3ccccc3)C2)c1 (stereo not given),0.7,1,26,30,39,0.6
O=[N+]([O-])c1cccc(S(=O)(=O)N2CCC(c3nc(-c4ccncc4)no3)CC2)c1,0.6,-7,·,38,60*,0.4
O=C1c2ccccc2C(Nc2ccc3c(c2)OCO3)N1Cc1ccco1 (stereo not given),·,-1,13,·,·,·
C=CCn1c(Sc2nncn2C)nc2c1c(=O)[nH]c(=O)n2C,·,-2,-20,·,·,·
O=C(COC(=O)CCC1CCCCC1)Nc1ccc(OC(F)F)cc1,0.8,3,·,18,-11,1.1
Cc1cc(=O)oc(C)c1C(=O)Nc1c(C)n(C)n(-c2ccccc2)c1=O,1.1,0,·,-5,7,0.9
CCc1nnc(NC(=O)[C@@H](NC(=O)c2cccc(S(=O)(=O)N3CCOCC3)c2)C(C)C)s1,0.9,6,·,10,8,0.9
COC(=O)C1CCN(C(=O)COC(=O)CC(NC(N)=O)c2ccc(Cl)cc2)CC1 (stereo not given),0.8,10,-22,19,30,0.7
Cc1ccc2nsnc2c1S(=O)(=O)N(Cc1cc2cccc(C)c2[nH]c1=O)CC1CCCO1 (stereo not given),0.9,-7,0,7,78*,0.2
CCOC(=O)c1[nH]c(C)c(C(=O)NC2CCCC2)c1C,0.5,4,-13,54*,35,0.6
SMILES,CYP2C19 act,Ecoli WT expand,tolC growth inh,CYP2C19 inh,CYP2C9 inh,CYP2C9 act
O=C(NCc1cccnc1)c1ccc(S(=O)(=O)N2CCCCC2)cc1,0.4,2,·,61*,47,0.5
CC12C(=O)N(c3nccs3)C(=O)C1C1C=CC2C1 (stereo not given),0.4,1,-8,65*,3,1
CSc1nnc(-c2sccc2OCc2ccc(C)cc2)n1C,0.8,4,·,17,13,0.9
O=C1OC2CC3CC1CC(O)(C3)C2 (stereo not given),1.2,0,-27,-16,-8,1.1
O=C(O)c1ccc(COc2cccc(CO)c2)cc1,0.1,-8,-11,86*,31,0.7
COc1ccc2c3c(cccc13)N(C)N=C2C,0.3,-4,·,74*,63*,0.4
O=C(CCS(=O)(=O)c1ccccc1)Nc1nc2c(s1)COc1ccccc1-2,0.3,-6,19,65*,38,0.6
Cc1cc(C)c2c(n1)sc1c(N3CCOCC3)ncnc12,·,·,9,·,·,·
